These results are taken from ChEMBL document CHEMBL2046408, “Design, synthesis and antimicrobial activities of nitroimidazole derivatives containing 1,3,4-oxadiazole scaffold as FabH inhibitors” (Bioorg Med Chem, 2012).

One data set relates to Pseudomonas aeruginosa. In words: Antibacterial activity against Pseudomonas aeruginosa ATCC 27853 after 24 hrs by MTT assay. In kind it is functional. As to conditions: ATCC 27853, 24 h. A digest of the protocol:
(§1)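 Seeded broth in nutrient broth from 24 h bacterial cultures on nutrient agar at 37 °C. Suspension adjusted with sterile saline to 1 × 10⁴–10⁵ CFU. Compounds and reference drugs twofold serially diluted to 100, 50, 25, 12.5, 6.25 … µg/mL. MIC determined by MTT method.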
(Formazan colour is commonly taken as a measure of viable cells.)

A further data set deals with Escherichia coli. In words: Antibacterial activity against Escherichia coli ATCC 25922/35128 after 24 hrs by MTT assay. It counts as functional. As to conditions: ATCC 25922/35128, 24 h. A digest of the protocol: as §1
The next data set deals with Bacillus subtilis. As to the kind of experiment: Antibacterial activity against Bacillus subtilis ATCC 530 after 24 hrs by MTT assay. As to conditions: ATCC 530, 24 h. In kind it is functional. The method, boiled down:
as §1

In the next data set the test system is Staphylococcus aureus. As to the kind of experiment: Antibacterial activity against Staphylococcus aureus ATCC 25923 after 24 hrs by MTT assay. In kind it is functional. As to conditions: ATCC 25923, 24 h. The method, boiled down:
as §1

A short description of data set [1]: inhibition of Escherichia coli FabH expressed in Escherichia coli BL21 (DE3) cells assessed as [3H]acetyl-CoA after 5 mins by liquid scintillation counting. As to conditions: in the assay text read “after 25 mins” for “after 5 mins”. A digest of the protocol:
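His-tagged E. coli FabH was expressed in kanamycin-selected culture in LB at 37 °C, induced with 0.5 mM IPTG for 4 h, then Ni–NTA purified. Reactions were run in 20 mM sodium phosphate, pH 7.0, with holo-ACP. They were stopped with ice-cold 50% TCA, the protein was pelleted, and ³H incorporation into product was read by liquid scintillation. Inhibitors were added from DMSO stock, final DMSO ≤2%.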

Data set [2] in a line: Toxicity in RBC assessed as hemolysis. It counts as cell-based. The following applies: erythrocyte.
A short description of data set [3]: inhibition of Escherichia coli FabH expressed in Escherichia coli BL21 (DE3) cells assessed as [3H]acetyl-CoA after 25 mins by liquid scintillation counting.

Values after ≈ are worked out from the molar mass of the structure shown.

For orientation: MIC means the lowest concentration found to suppress growth. Low values mean greater potency, high ones weaker potency. For `Cc1ncc([N+](=O)[O-])n1Cc1nnc(Cc2cccc(Br)c2)o1`, the MIC amounted to 6.25 µg/mL (≈ 16.5 µM) in the data set with Pseudomonas aeruginosa, 25 µg/mL (≈ 66.1 µM) in the data set with Escherichia coli, 25 µg/mL (≈ 66.1 µM) with Bacillus subtilis and 50 µg/mL (≈ 132 µM) with Staphylococcus aureus.

For `Cc1ncc([N+](=O)[O-])n1Cc1nnc(Cc2ccc(F)cc2)o1`, the MIC against Pseudomonas aeruginosa came out at 12.5 µg/mL (≈ 39.4 µM); against Escherichia coli, 25 µg/mL (≈ 78.8 µM); against Bacillus subtilis, 50 µg/mL (≈ 158 µM); in the data set on Staphylococcus aureus, 25 µg/mL (≈ 78.8 µM).

Turning to `Cc1ccccc1Cc1nnc(Cn2c([N+](=O)[O-])cnc2C)o1`, the MIC with Pseudomonas aeruginosa was found to be 25 µg/mL (≈ 79.8 µM); against Escherichia coli it was 12.5 µg/mL (≈ 39.9 µM); against Bacillus subtilis, 50 µg/mL (≈ 160 µM); in the data set with Staphylococcus aureus, 25 µg/mL (≈ 79.8 µM).

Regarding `Cc1ncc([N+](=O)[O-])n1Cc1nnc(Cc2ccc([N+](=O)[O-])cc2)o1`, the MIC came to 25 µg/mL (≈ 72.6 µM) against Pseudomonas aeruginosa, 25 µg/mL (≈ 72.6 µM) against Escherichia coli, 25 µg/mL (≈ 72.6 µM) against Bacillus subtilis and 50 µg/mL (≈ 145 µM) in the data set on Staphylococcus aureus.

Broadly, the IC50 is the concentration at which inhibition is half-maximal. For the compound `Cc1ncc([N+](=O)[O-])n1Cc1nnc(-c2ccc(Cl)cc2)o1`, the MIC against Pseudomonas aeruginosa amounted to 12.5 µg/mL (≈ 39.1 µM); against Escherichia coli it was 12.5 µg/mL (≈ 39.1 µM); in the data set on Bacillus subtilis, 12.5 µg/mL (≈ 39.1 µM); against Staphylococcus aureus, 25 µg/mL (≈ 78.2 µM). The IC50 in data set [1] worked out at 28.3 µM. Further, the LC30 in data set [2] is > 10000 µg/mL.

With `COc1cccc(Cc2nnc(Cn3c([N+](=O)[O-])cnc3C)o2)c1`, the MIC against Pseudomonas aeruginosa is 12.5 µg/mL (≈ 38 µM); against Escherichia coli, 25 µg/mL (≈ 75.9 µM); in the data set with Bacillus subtilis, 25 µg/mL (≈ 75.9 µM); in the data set on Staphylococcus aureus, 50 µg/mL (≈ 152 µM).

Consider `Cc1ncc([N+](=O)[O-])n1Cc1nnc(-c2cccc(Br)c2)o1`, for which the MIC with Pseudomonas aeruginosa is 25 µg/mL (≈ 68.7 µM); with Escherichia coli it was 6.25 µg/mL (≈ 17.2 µM); in the data set with Bacillus subtilis, 6.25 µg/mL (≈ 17.2 µM); against Staphylococcus aureus, 25 µg/mL (≈ 68.7 µM). Moreover, in data set [1], the IC50 was found to be 16.9 µM. Further, the LC30 in data set [2] is > 10000 µg/mL.

In the case of `Cc1ncc([N+](=O)[O-])n1Cc1nnc(Cc2ccc(Br)cc2)o1`, the MIC in the data set with Pseudomonas aeruginosa was 25 µg/mL (≈ 66.1 µM); against Escherichia coli, 50 µg/mL (≈ 132 µM); in the data set on Bacillus subtilis it was 50 µg/mL (≈ 132 µM); in the data set on Staphylococcus aureus, 50 µg/mL (≈ 132 µM).

In the case of `Cc1ncc([N+](=O)[O-])n1Cc1nnc(Cc2cccc(F)c2)o1`, the MIC in the data set on Pseudomonas aeruginosa, against Escherichia coli, in the data set on Bacillus subtilis and in the data set on Staphylococcus aureus was > 100 µg/mL in each case.

`COc1cccc(-c2nnc(Cn3c([N+](=O)[O-])cnc3C)o2)c1`: the MIC against Pseudomonas aeruginosa amounted to 12.5 µg/mL (≈ 39.6 µM); against Escherichia coli it was 12.5 µg/mL (≈ 39.6 µM); in the data set on Bacillus subtilis, 6.25 µg/mL (≈ 19.8 µM); against Staphylococcus aureus, 12.5 µg/mL (≈ 39.6 µM). For the same compound, the IC50 in data set [1] worked out at 9.4 µM. The LC30 in data set [2] is > 10000 µg/mL.

Take `COc1ccccc1Cc1nnc(Cn2c([N+](=O)[O-])cnc2C)o1`: the MIC with Pseudomonas aeruginosa stood at 12.5 µg/mL (≈ 38 µM); in the data set on Escherichia coli it was 50 µg/mL (≈ 152 µM); against Bacillus subtilis, 25 µg/mL (≈ 75.9 µM); against Staphylococcus aureus it was 25 µg/mL (≈ 75.9 µM).

For `Cc1ncc([N+](=O)[O-])n1Cc1nnc(-c2cccc(F)c2)o1`, the MIC against Pseudomonas aeruginosa, in the data set on Escherichia coli, in the data set with Bacillus subtilis and against Staphylococcus aureus was > 100 µg/mL in each case.

In the case of `Cc1ncc([N+](=O)[O-])n1Cc1nnc(-c2ccc(F)cc2)o1`, the MIC against Pseudomonas aeruginosa was 25 µg/mL (≈ 82.4 µM); against Escherichia coli, 12.5 µg/mL (≈ 41.2 µM); against Bacillus subtilis, 12.5 µg/mL (≈ 41.2 µM); with Staphylococcus aureus, 25 µg/mL (≈ 82.4 µM). The IC50 in data set [1] came to 18.6 µM. Besides, the LC30 in data set [2] was > 10000 µg/mL.

Regarding `NC[C@H]1O[C@H](O[C@H]2[C@H](O)[C@@H](O[C@H]3O[C@H](CO)[C@@H](O)[C@H](N)[C@H]3O)[C@H](N)C[C@@H]2N)[C@H](O)[C@@H](O)[C@@H]1O` [KANAMYCIN], the MIC in the data set with Pseudomonas aeruginosa came out at 3.13 µg/mL (≈ 6.46 µM); against Escherichia coli, 3.13 µg/mL (≈ 6.46 µM); against Bacillus subtilis, 1.56 µg/mL (≈ 3.22 µM); with Staphylococcus aureus it was 1.56 µg/mL (≈ 3.22 µM).

On to `Cc1ccccc1-c1nnc(Cn2c([N+](=O)[O-])cnc2C)o1`, for which the MIC against Pseudomonas aeruginosa was 3.13 µg/mL (≈ 10.5 µM); in the data set with Escherichia coli it was 1.56 µg/mL (≈ 5.21 µM); against Bacillus subtilis it was 1.56 µg/mL (≈ 5.21 µM); in the data set on Staphylococcus aureus, 6.25 µg/mL (≈ 20.9 µM). Further, in data set [2], the LC30 was > 10000 µg/mL. In addition, the IC50 in data set [3] stood at 5.1 µM.

As for `COc1ccccc1-c1nnc(Cn2c([N+](=O)[O-])cnc2C)o1`, the MIC is 1.56 µg/mL (≈ 4.95 µM) against Pseudomonas aeruginosa, 1.56 µg/mL (≈ 4.95 µM) against Escherichia coli, 1.56 µg/mL (≈ 4.95 µM) against Bacillus subtilis and 3.13 µg/mL (≈ 9.93 µM) in the data set with Staphylococcus aureus. Further, the IC50 in data set [1] was 4.3 µM. Besides, the LC30 in data set [2] is > 10000 µg/mL.

`Cc1ncc([N+](=O)[O-])n1Cc1nnc(Cc2ccc(Cl)cc2)o1`: the MIC in the data set on Pseudomonas aeruginosa came out at 12.5 µg/mL (≈ 37.5 µM); with Escherichia coli, 50 µg/mL (≈ 150 µM); against Bacillus subtilis, 50 µg/mL (≈ 150 µM); with Staphylococcus aureus it was 25 µg/mL (≈ 74.9 µM).

As for `Cc1ncc([N+](=O)[O-])n1Cc1nnc(-c2ccc(Br)cc2)o1`, the minimal inhibitory concentration (MIC) with Pseudomonas aeruginosa worked out at 25 µg/mL (≈ 68.7 µM); against Escherichia coli, 25 µg/mL (≈ 68.7 µM); in the data set with Bacillus subtilis, 12.5 µg/mL (≈ 34.3 µM); against Staphylococcus aureus, 50 µg/mL (≈ 137 µM). For the same compound, the IC50 in data set [1] is 43.8 µM. In data set [2], the LC30 is > 10000 µg/mL.

As to `Cc1ncc([N+](=O)[O-])n1Cc1nnc(-c2ccc([N+](=O)[O-])cc2)o1`, the MIC in the data set with Pseudomonas aeruginosa was determined as 12.5 µg/mL (≈ 37.8 µM); with Escherichia coli it was 12.5 µg/mL (≈ 37.8 µM); against Bacillus subtilis it was 25 µg/mL (≈ 75.7 µM); in the data set with Staphylococcus aureus, 25 µg/mL (≈ 75.7 µM). Also, the LC30 in data set [2] is > 10000 µg/mL. The IC50 in data set [3] was found to be 40.5 µM.
